Sampled rows, rich in hits. Any-hit rate of the full collection: about 3.6%.
RAM inhibit: blocks the yeast RAM network. S. cerevisiae dse1pr::URA3 reporter, 5-FOA growth OD615, 2 d; analog-sensitive cbk1-as2 kinase mutant strain. inhibition, % at 50 µM. 1.8% of 190,000 active;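 active means inhibition above a set limit, 3 SD over mean compound inhibition, cut at about 8.4% in these data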;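 further: 0% = DMSO-only wells with no growth and 100% = 10 µM 1-NA-PP1 full growth; inhibition rescues growth on 5-FOA so higher OD means more RAM inhibition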
Measles CPE: protection of cells from measles virus. Measles virus-infected cells, CPE protection, absorbance. protection (pct of control), % at 4 µM. 1.5% of 140,000 active. AID 841; in the data active means protection mostly above about 24%, no sharp cut-off; inactive means mostly below about 26%
Yeast lifespan up: extends the lifespan of yeast; S. cerevisiae growth with nicotinamide, OD615; deaD strain in restrictive glucose medium; inhibition of the nicotinamide effect, % at 10 µM; 0.68% of 130,000 active; AID 775;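 active means inhibition above a set limit, placed 3 SD over the median of all compounds, cut at about 26% in these data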;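 further: 0% = nicotinamide-treated wells and 100% = cells grown without nicotinamide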
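assay system = DeaD-strain S. cerevisiae | buffer or medium = restrictive glucose medium | reagent = 1.5 mM nicotinamide | compound = 10 µM single point, 0.25% DMSO | incubation = 48 h compound exposure at 30 °C, humidified | signal = OD615 measurement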
BB579 growth dn: reduces growth of yeast BB579 in restrictive medium. S. cerevisiae BB579 growth, OD615, 48 h. inhibition, % at 10 µM. 0.51% of 140,000 active. AID 804;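 active means inhibition above a set limit, 3 SD over the mean compound inhibition, cut at about 44% in these data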
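System: DeaD yeast strain BB579; buffer or medium: CSMM-D dextrose restrictive medium; technique: OD at 615 nm; schedule: 4 h cell preincubation, 48 h compound exposure, 30 °C humidified; doses: single 10 µM dose; controls: amphotericin B 10 µg/mL, positive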
Starred values were filed as active, the others as inactive; . = no result given.

SMILES | RAM inhibit | Measles CPE | Yeast lifespan up | BB579 growth dn
O=C(CSc1nnc(-c2ccccc2F)n1CCc1ccccc1)Nc1ccc2[nH]c(=O)[nH]c2c1 | 9.0* | 4 | -2 | -13
CC(=O)N(/N=C/c1cccc(C)c1)c1nc(-c2ccc(Br)cc2)cs1 | 4 | 3 | 7 | -86
Cc1ccc(/C=C/C(=O)OCC(=O)NC(C)C)o1 | 2 | . | . | .
CCOC(=O)c1c(NC(=O)CSc2nc3nc(C)cc(C)n3n2)sc(CC)c1C | 2 | 26 | -3 | 4
CCc1cc(C(=O)OC)c(NC(=O)CC2NCCNC2=O)s1 (configuration not stated) | 0 | 1 | -1 | -16
Cc1ccc2c(c1)C(O)(CC(=O)/C=C/C=C/c1ccccc1)C(=O)N2 (configuration not stated) | 0 | 17 | -12 | -38
CCOC(=O)CC(=O)CSc1nc(-c2ccc3c(c2)OCO3)cc(C(F)(F)F)c1C#N | 7 | 4 | 5 | -31
CCOC(=O)N/N=C(\C)c1ccc(OC(F)F)cc1OC(F)F | 0 | 14 | -8 | -9
COc1ccc2c(c1OC)C(=O)OC2Nn1cncn1 (configuration not stated) | 1 | 32 | 51* | -56
Cc1cccnc1Nc1nc(-c2ccccn2)cs1 | 1 | 5 | -15 | 95*
Cc1cc(C)nc(N(C#N)CCOc2ccccc2)n1 | -1 | 22 | -18 | -7
COc1cc(OC)cc(C(=O)N2CCN(Cc3ccccc3Br)CC2)c1 | 1 | . | . | .
CCCC(=O)Nc1ccc(Cl)c(NC(=O)c2cccc(OC)c2)c1 | 1 | . | . | .
COc1ccc(OCC(O)CN2CCN(c3ncccn3)CC2)cc1 (configuration not stated) | 0 | 5 | 6 | -1
O=C(NCc1ccccn1)c1cc(-c2ccc(-c3ccccc3)cc2)nc2ccccc12 | 2 | 50* | 1 | -21
CC(=O)c1c(C)nc2sc3c(=N)n(N)cnc3c2c1-c1ccc(Cl)cc1 | -1 | 2 | 3 | 0
Cc1ccc(NC(=O)COC(=O)c2ccc(OCc3c(C)noc3C)cc2)cc1S(=O)(=O)N1CCOCC1 | 11* | 9 | 3 | -48
CCN(CC)S(=O)(=O)c1ccc(NC(=O)COC(=O)CNS(=O)(=O)/C=C/c2ccccc2)cc1 | 8.4* | 4 | 0 | -40
Oc1c(Br)cc(Br)cc1/C=N/c1nc2c(s1)CCCC2 | -1 | 6 | -15 | 99*
COC(=O)c1sc2ncn(-n3c(C)ccc3C)c(=O)c2c1C | 1 | 6 | 85* | -73
CCN(CC)S(=O)(=O)c1cccc(NC(=O)c2ccc(Br)cc2)c1 | 9.7* | . | . | .
NC(=O)C1c2ccccc2CSc2ccccc21 (configuration not stated) | 1 | 7 | -7 | -24
Cc1ccc(C(=O)COC(=O)c2cc(=O)[nH]c3ccccc23)cc1C | 4 | . | . | .
Cc1ccnc(NC(=O)c2c(-c3ccccc3Cl)noc2C)c1 | 3 | 24* | 0 | 4
CCCn1cc2c(c1-c1ccc(C)cc1)c(=O)n(C)c(=O)n2C | 0 | . | . | .
SMILES | RAM inhibit | Measles CPE | Yeast lifespan up | BB579 growth dn
Nc1cc(=O)nc(SCC(=O)Nc2ccccc2Cl)n1-c1ccccc1 | 2 | . | . | .
CCn1c(COc2ccccc2C)nnc1SCC(=O)N1CCN(c2ccccc2)CC1 | -2 | 4 | -16 | -8
O=C(Cc1ccc([N+](=O)[O-])cc1)Nc1cccc(C(F)(F)F)c1 | 0 | 73* | -8 | -7
Cc1ccc(N(CC(N)=O)C2SC(=O)N(Cc3ccccc3)C2=O)cc1 (configuration not stated) | 9.4* | 6 | -5 | -23
CCN(c1ccccc1)S(=O)(=O)c1ccc(OCC(=O)Nc2cc(C)on2)cc1 | 1 | 6 | -9 | -16
CCOC(=O)c1c(O)c2ccccc2n(-c2ccccc2)c1=O | 0 | 15 | 17 | -9
COc1ccc(NC(=S)NCCC(c2ccccc2)c2ccccc2)c(OC)c1 | 8 | 7 | 0 | 17
CCOC(=O)Cn1nc(C)n(-c2c(C)cccc2C)c1=O | 4 | . | . | .
COc1ccccc1Nc1ncc(-c2cccs2)s1 | 9.9* | 13 | -11 | -38
Cc1cc(C)n(CCNC(=O)CC2C(=O)NCCN2Cc2ccccc2C(F)(F)F)n1 (configuration not stated) | 0 | . | . | .
CC(=O)c1ccc(OCc2ccc(C(=O)c3ccccc3)cc2)cc1 | 3 | . | . | .
N#CC(C(=O)NC1CCCCC1)=C1CCCCCC1 | 1 | 34* | 8 | -40
O=C(CN1CCSCC1)N/N=C/c1cccc(Cl)c1 | 2 | . | . | .
CC(NC(=O)c1ccc(N)cc1)c1ccccc1 (configuration not stated) | 0 | . | . | .
COc1ccc(C)cc1NC(=O)COC(=O)Cc1ccc(-c2ccccc2)cc1 | 9.6* | 9 | -2 | -3
c1ccc(CCC2CCCCN2Cc2cn[nH]c2-c2cc3ccccc3o2)nc1 (configuration not stated) | 3 | . | . | .
COC(=O)C1=NN(c2ccccc2)C2(S1)SC(C(C)=O)=C(C)N2c1ccccc1 (configuration not stated) | 1 | 10 | -8 | -30
CC(C)c1nnc(NC(=O)c2c(O)c3cccc4c3n(c2=O)CCC4)s1 | 0 | 24 | 40* | -33
Cc1ccccc1CSc1nc(C(C)(C)C)cc(=O)[nH]1 | 5 | . | . | .
COc1cccc(C2=NOC(C(=O)NC(C)C)C2)c1 (configuration not stated) | 1 | 57* | -13 | -6
CCCCC(CC)C(=O)N1CCN(C(=O)c2ccco2)CC1 (configuration not stated) | -1 | . | . | .
O=C(COC(=O)C1=COCCO1)NCc1ccc(Cl)cc1 | 2 | . | . | .
Cc1ccc(Nc2nc(CSc3nnc(-c4cccnc4)n3-c3ccccc3C)cs2)cc1 | 4 | 53* | -1 | -38
O=[N+]([O-])C(/C=C(\Cl)[N+](=O)[O-])=C(N1CCCCC1)N1CCCCC1 | 2 | . | . | .
CC1CN(CC(=O)Nc2ccccc2Sc2ccccc2)CC(C)O1 (configuration not stated) | 0 | 7 | 27* | 4
SMILES | RAM inhibit | Measles CPE | Yeast lifespan up | BB579 growth dn
O=[N+]([O-])c1c(Nc2ccccc2)ccc2nonc12 | -1 | 28* | -12 | -30
COc1cccc(NC(=O)CSc2ncnc3c2cnn3Cc2ccccc2)c1 | 8.4* | 1 | 0 | -70
CCCCC(CC)Cn1c(N)c(C#N)c2nc3ccccc3nc21 (configuration not stated) | 2 | 37 | 0 | -3
O=C(Nc1ccc(OC(F)F)c(Cl)c1)C(c1ccccc1)c1ccccc1 | 9.6* | 6 | 2 | -25
O=C(NCCSCc1c(F)cccc1Cl)c1ccc(CN2CCOCC2)cc1 | 0 | 8 | 5 | -22
Cc1ccc(S(=O)(=O)N(Cc2ccccc2)c2ccccc2C(=O)Nc2ccccc2C(=O)NCc2ccco2)cc1 | 6 | 2 | 6 | -49
COc1cccc(/C=C/C(=O)c2c(O)cc(C)oc2=O)c1O | 1 | 17 | 47* | -12
COc1ccc(-n2ncc3c(NCCCn4ccnc4)ncnc32)cc1 | 0 | 66* | -11 | 5
